Measured values from ChEMBL document CHEMBL1124553, “Brain-specific chemical delivery systems for beta-lactam antibiotics. In vitro and in vivo studies of some dihydropyridine and dihydroisoquinoline derivatives of benzylpenicillin in rats” (J Med Chem, 1989).

Tests used:
[1] = Half-life for disappearance of compound from dog whole blood; type: ADME, organism-based, Canis lupus familiaris
Procedure, shortened: (§1)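 Freshly collected whole blood, or 10% w/v brain homogenate in pH 7.4 phosphate buffer (ionic strength 0.15), was prewarmed to 37 °C. Compound was spiked from an 8 mM DMSO stock to 40 µM final. Timed samples were quenched in 8% DMSO/acetonitrile, centrifuged, filtered and analyzed by reversed-phase C8 HPLC with UV detection. K came from linear regression of log peak height versus time, with t1/2 derived from it. Values are mean ± SE of three determinations in different animal samples.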

[2] = Half-life for disappearance of compound from human whole blood; type: ADME, organism-based; procedure, shortened: as §1
[3] = Half-life for disappearance of compound from rabbit 10% brain homogenate; type: ADME, Oryctolagus cuniculus; procedure, shortened: as §1
[4] = Half-life for disappearance of compound from rabbit whole blood; type: ADME, organism-based, Oryctolagus cuniculus; procedure, shortened: as §1
[5] = Half-life for disappearance of compound from rat 10% brain homogenate; type: ADME; procedure, shortened: as §1
[6] = Half-life for disappearance of compound from rat whole blood; type: ADME, organism-based; procedure, shortened: as §1
Canis familiaris = organism: Canis familiaris; assay: Pseudo first-order rate constant (K) for disappearance of compound from dog whole blood; type: ADME, organism-based, Canis lupus familiaris; procedure, shortened: as §1
Homo sapiens = organism: Homo sapiens; assay: Pseudo first-order rate constant (K) for disappearance of compound from human whole blood; type: ADME, organism-based; procedure, shortened: as §1
Oryctolagus cuniculus [7] = organism: Oryctolagus cuniculus; assay: Pseudo first-order rate constant (K) for disappearance of compound from rabbit 10% brain homogenate; type: ADME
Procedure, shortened: (§2)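 Freshly collected whole blood (rat trunk blood; rabbit) or 10% w/v brain homogenate made in pH 7.4 phosphate buffer (μ = 0.15), prewarmed to 37 °C. Compound added from 8 mM DMSO stock to a final 40 μM. Timed 0.3 mL samples were quenched in 8% DMSO/acetonitrile, centrifuged, filtered and analysed by reversed-phase C8 HPLC-UV. K came from linear regression of log peak height versus time; n=3 animal samples.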

Oryctolagus cuniculus [8] = organism: Oryctolagus cuniculus; assay: Pseudo first-order rate constant (K) for disappearance of compound from rabbit whole blood; type: ADME, organism-based; procedure, shortened: as §2
Rattus norvegicus [9] = organism: Rattus norvegicus; assay: Pseudo first-order rate constant (K) for disappearance of compound from rat 10% brain homogenate; type: ADME; procedure, shortened: as §2
[10] = Pseudo first-order rate constant (K) for disappearance of compound from rat whole blood; type: ADME, tissue-based; procedure, shortened: as §2
Rattus norvegicus [11] = assay: Concentration of compound in rat brain after intravenous injection of 20 mg/kg benzyl-penicillin after 60 min;Below detection limit.; type: functional, organism-based; parameters: dose 20 mg/kg
Procedure, shortened: (§3)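 Male Sprague-Dawley rats (200-250 g), conscious, received 60 µmol/kg (equimolar to 20 mg/kg benzylpenicillin) by tail-vein injection. Benzylpenicillin K was given in water/ethanol/propylene glycol, and the delivery systems in ethanol:propylene glycol 7:3, at 20 mg/mL. Rats were decapitated at set times (4-6 per point), with trunk blood heparinized and brain, kidney, liver and lung frozen. Benzylpenicillin was measured by disk microbioassay (Bacillus subtilis ATCC 6633) after >5-volume sterile-water dilution or homogenization, against matrix calibration curves; assay limit 0.05 µg/mL.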

Rattus norvegicus [12] = assay: Concentration of compound in rat blood after intravenous injection of 20 mg/kg benzyl-penicillin after 1 min; type: functional, organism-based; parameters: dose 20 mg/kg; procedure, shortened: as §3
Rattus norvegicus [13] = assay: Concentration of compound in rat blood after intravenous injection of 20 mg/kg benzyl-penicillin after 10 min; type: functional, organism-based; parameters: dose 20 mg/kg; procedure, shortened: as §3
Rattus norvegicus [14] = assay: Concentration of compound in rat blood after intravenous injection of 20 mg/kg benzyl-penicillin after 20 min; type: functional, organism-based; parameters: dose 20 mg/kg; procedure, shortened: as §3
Rattus norvegicus [15] = assay: Concentration of compound in rat blood after intravenous injection of 20 mg/kg benzyl-penicillin after 3 min; type: functional, organism-based; parameters: dose 20 mg/kg; procedure, shortened: as §3
Rattus norvegicus [16] = assay: Concentration of compound in rat blood after intravenous injection of 20 mg/kg benzyl-penicillin after 40 min; type: functional, organism-based; parameters: dose 20 mg/kg; procedure, shortened: as §3
Rattus norvegicus [17] = assay: Concentration of compound in rat blood after intravenous injection of 20 mg/kg benzyl-penicillin after 5 min; type: functional, organism-based; parameters: dose 20 mg/kg; procedure, shortened: as §3
Rattus norvegicus [18] = assay: Concentration of compound in rat blood after intravenous injection of 20 mg/kg benzyl-penicillin after 60 min; type: functional, organism-based; parameters: dose 20 mg/kg; procedure, shortened: as §3
Rattus norvegicus [19] = assay: Concentration of compound in rat brain after intravenous injection of 20 mg/kg benzyl-penicillin after 1 min; type: functional, organism-based; parameters: dose 20 mg/kg; procedure, shortened: as §3
Rattus norvegicus [20] = assay: Concentration of compound in rat brain after intravenous injection of 20 mg/kg benzyl-penicillin after 10 min; type: functional, organism-based; parameters: dose 20 mg/kg; procedure, shortened: as §3
Rattus norvegicus [21] = assay: Concentration of compound in rat brain after intravenous injection of 20 mg/kg benzyl-penicillin after 20 min;Below detection limit.; type: functional, organism-based; parameters: dose 20 mg/kg; procedure, shortened: as §3
Rattus norvegicus [22] = assay: Concentration of compound in rat brain after intravenous injection of 20 mg/kg benzyl-penicillin after 3 min; type: functional, organism-based; parameters: dose 20 mg/kg; procedure, shortened: as §3
Rattus norvegicus [23] = assay: Concentration of compound in rat brain after intravenous injection of 20 mg/kg benzyl-penicillin after 40 min;Below detection limit.; type: functional, organism-based; parameters: dose 20 mg/kg; procedure, shortened: as §3
Rattus norvegicus [24] = assay: Concentration of compound in rat brain after intravenous injection of 20 mg/kg benzyl-penicillin after 5 min; type: functional, organism-based; parameters: dose 20 mg/kg; procedure, shortened: as §3

Row | Compound | half-life [1] | half-life [2] | half-life [3] | half-life [4] | half-life [5] | half-life [6] | K (Canis familiaris) | K (Homo sapiens) | K (Oryctolagus cuniculus [7]) | K (Oryctolagus cuniculus [8]) | K (Rattus norvegicus [9]) | K [10] | other results
1 | C[n+]1cccc(C(=O)OCCOC(=O)C2N3C(=O)C(NC(=O)Cc4ccccc4)C3SC2(C)C)c1.[I-] (centres undefined) | 11.5 min | 6.7 min | 16.7 min | 2 min | 28.2 min | 1.6 min | 0.061 min⁻¹ | 0.105 min⁻¹ | 0.043 min⁻¹ | 0.33 min⁻¹ | 0.025 min⁻¹ | 0.435 min⁻¹ | 
2 | C[n+]1cc(C(=O)NCCOC(=O)C2N3C(=O)C(NC(=O)Cc4ccccc4)C3SC2(C)C)c2ccccc2c1.[I-] (centres undefined) | 13.5 min |  |  |  | 73.4 min | 6 min | 0.051 min⁻¹ |  |  |  | 0.01 min⁻¹ | 0.115 min⁻¹ | 
3 | CN1C=CCC(C(=O)OCOC(=O)C2N3C(=O)C(NC(=O)Cc4ccccc4)C3SC2(C)C)=C1 (centres undefined) | 3.6 min | 15.9 min | 4.3 min | 0.8 min | 0.6 min |  | 0.213 min⁻¹ | 0.045 min⁻¹ | 0.166 min⁻¹ | 0.949 min⁻¹ | 1.357 min⁻¹ |  | 
4 | CN1C=CCC(C(=O)NCCOC(=O)C2N3C(=O)C(NC(=O)Cc4ccccc4)C3SC2(C)C)=C1 (centres undefined) | 5.7 min | 19.4 min | 4.6 min | 1.3 min | 5.7 min | 0.3 min | 0.123 min⁻¹ | 0.037 min⁻¹ | 0.152 min⁻¹ | 0.553 min⁻¹ | 0.125 min⁻¹ | 2.712 min⁻¹ | Concentration (Rattus norvegicus [11]): Below limit of detection; Concentration (Rattus norvegicus [12]): 5 µg/mL; Concentration (Rattus norvegicus [13]): 4.9 µg/mL; Concentration (Rattus norvegicus [14]): 0.8 µg/mL; Concentration (Rattus norvegicus [15]): 7.3 µg/mL; Concentration (Rattus norvegicus [16]): 0.3 µg/mL; Concentration (Rattus norvegicus [17]): 3.8 µg/mL; Concentration (Rattus norvegicus [18]): 0.2 µg/mL; Concentration (Rattus norvegicus [19]): 0.2 µg/mL; Concentration (Rattus norvegicus [20]): 0.1 µg/mL; Concentration (Rattus norvegicus [21]): Below limit of detection; Concentration (Rattus norvegicus [22]): 0.3 µg/mL; Concentration (Rattus norvegicus [23]): Below limit of detection; Concentration (Rattus norvegicus [24]): 0.2 µg/mL
